Laboratory results: ChEMBL document CHEMBL4359890, “Design, synthesis of oleanolic acid-saccharide conjugates using click chemistry methodology and study of their anti-influenza activity” (Eur J Med Chem, 2019)
Active and inactive are the calls of the source. No cut-off for these calls is given here.

How the values were obtained:
[1] = test system: Influenza A virus; assay: Antiviral activity against Influenza A virus A/WSN/33 infected in MDCK cells assessed as reduction in virus-induced cytopathic effect at 100 uM after 40 hrs by Celltiter-Glo assay; type: functional, organism-based
Method in brief: (§1)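 This was a single-concentration screen at 100 μM in MDCK cells infected with A/WSN/33 at MOI 0.1. CPE protection was read by CellTiter-Glo after 40 h of incubation. The inhibition rate was expressed relative to 1% DMSO (final) negative control, with oseltamivir phosphate as the positive control. Experiments were run in triplicate.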

[2] = test system: MDCK; assay: Cytotoxicity against dog MDCK cells assessed as reduction in cell viability at 100 uM measured after 40 hrs by Celltiter-Glo assay; type: cell-based, Canis lupus familiaris
Method in brief: (§2)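 Uninfected MDCK cells were grown overnight in 96-well plates with 1% FBS. They were then exposed to increasing compound concentrations, or to a single 100 μM screen, for 40 h, and viability was read by CellTiter-Glo. CC50 is the concentration causing 50% death of uninfected cells.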

[3] = test system: Influenza A virus; assay: Antiviral activity against Influenza A virus A/WSN/33 infected in MDCK cells assessed as reduction in virus-induced cytopathic effect at 100 uM after 40 hrs by Celltiter-Glo assay relative to control; type: functional; details: A/WSN/33, MDCK; method in brief: as §1
[4] = test system: Influenza A virus; assay: Antiviral activity against Influenza A virus A/WSN/33 assessed as inhibition of virus-induced cytopathic effect after 40 hrs by Celltiter-Glo assay; type: functional, organism-based; details: A/WSN/33, 40 h
Method in brief: (§3)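 MDCK cells were seeded in 96-well plates, left overnight, then infected with influenza virus at MOI 0.1 and treated with the compound. After 40 h, viability was read by CellTiter-Glo luminescence. 1% DMSO (final) served as the negative control and oseltamivir phosphate as the positive control. IC50 is the concentration that inhibits virus-induced CPE by 50%, taken from dose-response curves in replicate independent experiments.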

[5] = test system: Influenza B virus; assay: Antiviral activity against Influenza B virus B/Yamagata/16/88(BY) infected in MDCK cells assessed as inhibition of virus-induced cytopathic effect after 40 hrs by Celltiter-Glo assay; type: functional, organism-based; method in brief: as §3
[6] = test system: Influenza B virus; assay: Antiviral activity against Influenza B virus B/Massachusetts/2/2012(BV) infected in MDCK cells assessed as inhibition of virus-induced cytopathic effect after 40 hrs by Celltiter-Glo assay; type: functional, organism-based; method in brief: as §3
[7] = Selectivity index, ratio of CC50 for MDCK cells to IC50 for influenza A virus A/WSN/33; type: toxicity; details: dog, read-out: Ratio CC50/IC50
Method in brief: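 SI was calculated as CC50 (uninfected MDCK, 40 h CellTiter-Glo) divided by IC50 (50% inhibition of A/WSN/33 replication in MDCK, MOI 0.1, 40 h CellTiter-Glo).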

[8] = test system: Influenza B virus; assay: Antiviral activity against Influenza B virus B/Sichuan/531/2018(BV) infected in MDCK cells assessed as inhibition of virus-induced cytopathic effect after 40 hrs by Celltiter-Glo assay; type: functional, organism-based; method in brief: as §3
[9] = Cytotoxicity against dog MDCK cells assessed as cell viability at 100 uM measured after 40 hrs by Celltiter-Glo assay relative to control; type: cell-based, Canis lupus familiaris; details: read-out: Activity; method in brief: as §2
[10] = test system: Influenza B virus; assay: Potency index, ratio of OSV-p IC50 to compound IC50 for antiviral activity against Influenza B virus B/Yamagata/16/88(BY); type: functional
[11] = target: Hemagglutinin (Influenza A virus) (UniProt B4URE7); assay: Inhibition of influenza A virus A/WSN/33 HA-mediated chicken erythrocytes hemagglutination pretreated with compound followed by erythrocytes addition measured after 30 mins
Sequence of Hemagglutinin (Influenza A virus) (B4URE7 as listed by the source): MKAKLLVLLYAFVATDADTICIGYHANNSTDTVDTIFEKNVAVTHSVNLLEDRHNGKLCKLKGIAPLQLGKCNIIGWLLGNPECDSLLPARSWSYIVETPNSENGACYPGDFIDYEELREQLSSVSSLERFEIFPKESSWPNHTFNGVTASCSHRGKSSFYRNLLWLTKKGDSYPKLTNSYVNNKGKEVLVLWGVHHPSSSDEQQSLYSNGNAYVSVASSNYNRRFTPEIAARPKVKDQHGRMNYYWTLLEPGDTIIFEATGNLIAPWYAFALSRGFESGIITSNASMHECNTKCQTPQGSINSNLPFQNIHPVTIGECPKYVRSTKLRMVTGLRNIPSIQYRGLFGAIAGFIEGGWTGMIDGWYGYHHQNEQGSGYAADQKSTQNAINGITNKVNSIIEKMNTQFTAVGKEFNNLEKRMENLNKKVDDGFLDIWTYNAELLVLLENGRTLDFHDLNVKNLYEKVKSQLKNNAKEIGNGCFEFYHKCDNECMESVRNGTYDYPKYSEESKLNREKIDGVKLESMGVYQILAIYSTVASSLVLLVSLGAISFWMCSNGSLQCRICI
Method in brief: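 Compound was serially diluted 2-fold in saline and mixed with an equal volume of A/WSN/33 (H1N1) virus in V-bottom plates. Freshly prepared chicken red blood cells (1% v/v in saline) were then added. After 30 min at room temperature, erythrocyte aggregation was scored visually. Anti-HA antibody served as the positive control.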

[12] = test system: Influenza A virus; assay: Antiviral activity against Influenza A virus A/Victoria/361/2011(H3N2) infected in MDCK cells assessed as inhibition of virus-induced cytopathic effect after 40 hrs by Celltiter-Glo assay; type: functional, organism-based; method in brief: as §3
[13] = Cytotoxicity against dog MDCK cells assessed as reduction in cell viability measured after 40 hrs by Celltiter-Glo assay; type: cell-based, Canis lupus familiaris; method in brief: as §2

CC1(C)CC[C@]2(C(=O)NCc3cn([C@@H]4O[C@H](CO)[C@@H](O[C@H]5O[C@H](CO)[C@@H](O[C@H]6O[C@H](CO)[C@@H](O)[C@H](O)[C@H]6O)[C@H](O)[C@H]5O)[C@H](O)[C@H]4O)nn3)CC[C@]3(C)C(=CC[C@@H]4[C@@]5(C)CC[C@H](O)C(C)(C)[C@@H]5CC[C@]43C)[C@@H]2C1
Activity [1]: inactive | Activity [2]: Non-Toxic

C[C@@H]1O[C@@H](n2cc(CNC(=O)[C@]34CCC(C)(C)C[C@H]3C3=CC[C@@H]5[C@@]6(C)CC[C@H](O)C(C)(C)[C@@H]6CC[C@@]5(C)[C@]3(C)CC4)nn2)[C@H](O)[C@H](O)[C@H]1O
inhibition at 100 µM [3]: 75% | Activity [2]: Toxic

CC1(C)CC[C@]2(C(=O)NCc3cn([C@@H]4O[C@H](CO)[C@@H](O[C@H]5O[C@H](CO)[C@@H](O)[C@H](O)[C@H]5O)[C@H](O)[C@H]4O)nn3)CC[C@]3(C)C(=CC[C@@H]4[C@@]5(C)CC[C@H](O)C(C)(C)[C@@H]5CC[C@]43C)[C@@H]2C1
Activity [2]: Non-Toxic

CC1(C)CC[C@]2(C(=O)NCc3cn([C@H]4O[C@H](CO)[C@@H](O)[C@H](O)[C@@H]4O)nn3)CC[C@]3(C)C(=CC[C@@H]4[C@@]5(C)CC[C@H](O)C(C)(C)[C@@H]5CC[C@]43C)[C@@H]2C1
Activity [2]: Non-Toxic

CC1(C)CC[C@]2(C(=O)NCc3cn([C@@H]4O[C@H](CO)[C@H](O)[C@H](O)[C@H]4O)nn3)CC[C@]3(C)C(=CC[C@@H]4[C@@]5(C)CC[C@H](O)C(C)(C)[C@@H]5CC[C@]43C)[C@@H]2C1
Activity [2]: Non-Toxic

CC(=O)O[C@@H]1[C@@H](OC(C)=O)[C@H](C)O[C@@H](n2cc(CNC(=O)[C@]34CCC(C)(C)C[C@H]3C3=CC[C@@H]5[C@@]6(C)CC[C@H](O)C(C)(C)[C@@H]6CC[C@@]5(C)[C@]3(C)CC4)nn2)[C@@H]1OC(C)=O
Activity [2]: Non-Toxic

CC1(C)CC[C@]2(C(=O)NCc3cn([C@@H]4O[C@H](CO)[C@@H](O[C@@H]5O[C@H](CO)[C@H](O)[C@H](O)[C@H]5O)[C@H](O)[C@H]4O)nn3)CC[C@]3(C)C(=CC[C@@H]4[C@@]5(C)CC[C@H](O)C(C)(C)[C@@H]5CC[C@]43C)[C@@H]2C1
Activity [2]: Non-Toxic

CC1(C)CC[C@]2(C(=O)NCc3cn([C@@H]4O[C@H](CO)[C@@H](O)[C@H](O)[C@H]4O)nn3)CC[C@]3(C)C(=CC[C@@H]4[C@@]5(C)CC[C@H](O)C(C)(C)[C@@H]5CC[C@]43C)[C@@H]2C1
IC50 [4]: 5.47 µM | IC50 [5]: 5.54 µM | inhibition at 100 µM [3]: > 75% | IC50 [6]: 11.5 µM | selectivity ratio [7]: > 18.3 | IC50 [8]: 26.1 µM | viability at 40 h, 100 µM [9]: > 75% | Ratio IC50 [10]: 4 | Activity [2]: Non-Toxic | inhibition [11]: Active | IC50 [12]: 10.4 µM | CC50 at 40 h [13]: > 100 µM

CC1(C)CC[C@]2(C(=O)NCc3cn([C@@H]4OC[C@H](O)[C@H](O)[C@H]4O)nn3)CC[C@]3(C)C(=CC[C@@H]4[C@@]5(C)CC[C@H](O)C(C)(C)[C@@H]5CC[C@]43C)[C@@H]2C1
IC50 [4]: 12.9 µM | inhibition at 100 µM [3]: > 75% | selectivity ratio [7]: > 7.73 | viability at 40 h, 100 µM [9]: > 75% | Activity [2]: Non-Toxic | CC50 at 40 h [13]: > 100 µM

CCOC(=O)C1=C[C@@H](OC(CC)CC)[C@H](NC(C)=O)[C@@H](N)C1 [OSELTAMIVIR PHOSPHATE]
IC50 [4]: 1.82 µM | IC50 [5]: 23.4 µM | IC50 [6]: > 100 µM | selectivity ratio [7]: > 54.9 | IC50 [8]: > 100 µM | IC50 [12]: > 100 µM | CC50 at 40 h [13]: > 100 µM

CC(=O)OC[C@H]1O[C@H](n2cc(CNC(=O)[C@]34CCC(C)(C)C[C@H]3C3=CC[C@@H]5[C@@]6(C)CC[C@H](O)C(C)(C)[C@@H]6CC[C@@]5(C)[C@]3(C)CC4)nn2)[C@@H](OC(C)=O)[C@@H](OC(C)=O)[C@@H]1OC(C)=O
IC50 [4]: 7.22 µM | inhibition at 100 µM [3]: > 75% | selectivity ratio [7]: > 13.8 | viability at 40 h, 100 µM [9]: > 75% | Activity [2]: Non-Toxic | CC50 at 40 h [13]: > 100 µM

CC(=O)O[C@@H]1[C@@H](OC(C)=O)[C@H](OC(C)=O)CO[C@H]1n1cc(CNC(=O)[C@]23CCC(C)(C)C[C@H]2C2=CC[C@@H]4[C@@]5(C)CC[C@H](O)C(C)(C)[C@@H]5CC[C@@]4(C)[C@]2(C)CC3)nn1
Activity [2]: Non-Toxic

CC(=O)O[C@@H]1[C@@H](OC(C)=O)[C@H](n2cc(CNC(=O)[C@]34CCC(C)(C)C[C@H]3C3=CC[C@@H]5[C@@]6(C)CC[C@H](O)C(C)(C)[C@@H]6CC[C@@]5(C)[C@]3(C)CC4)nn2)OC[C@@H]1OC(C)=O
Activity [2]: Non-Toxic

CC(=O)OC[C@H]1O[C@@H](n2cc(CNC(=O)[C@]34CCC(C)(C)C[C@H]3C3=CC[C@@H]5[C@@]6(C)CC[C@H](O)C(C)(C)[C@@H]6CC[C@@]5(C)[C@]3(C)CC4)nn2)[C@H](OC(C)=O)[C@@H](OC(C)=O)[C@@H]1OC(C)=O
Activity [2]: Non-Toxic

CC1(C)CC[C@]2(C(=O)NCc3cn([C@@H]4O[C@H](CO)[C@@H](O[C@@H]5O[C@H](CO)[C@@H](O)[C@H](O)[C@H]5O)[C@H](O)[C@H]4O)nn3)CC[C@]3(C)C(=CC[C@@H]4[C@@]5(C)CC[C@H](O)C(C)(C)[C@@H]5CC[C@]43C)[C@@H]2C1
Activity [2]: Non-Toxic

CC(=O)OC[C@H]1O[C@@H](O[C@H]2[C@H](OC(C)=O)[C@@H](OC(C)=O)[C@H](n3cc(CNC(=O)[C@]45CCC(C)(C)C[C@H]4C4=CC[C@@H]6[C@@]7(C)CC[C@H](O)C(C)(C)[C@@H]7CC[C@@]6(C)[C@]4(C)CC5)nn3)O[C@@H]2COC(C)=O)[C@H](OC(C)=O)[C@@H](OC(C)=O)[C@H]1OC(C)=O
Activity [2]: Non-Toxic

CC1(C)CC[C@]2(C(=O)O)CC[C@]3(C)C(=CC[C@@H]4[C@@]5(C)CC[C@H](O)C(C)(C)[C@@H]5CC[C@]43C)[C@@H]2C1 [OLEANOLIC_ACID]
IC50 [4]: 72.2 µM | selectivity ratio [7]: > 1.38 | CC50 at 40 h [13]: > 100 µM

CC(=O)OC[C@H]1O[C@@H](n2cc(CNC(=O)[C@]34CCC(C)(C)C[C@H]3C3=CC[C@@H]5[C@@]6(C)CC[C@H](O)C(C)(C)[C@@H]6CC[C@@]5(C)[C@]3(C)CC4)nn2)[C@H](OC(C)=O)[C@@H](OC(C)=O)[C@H]1OC(C)=O
inhibition at 100 µM [3]: 75% | Activity [2]: Toxic

CC1(C)CC[C@]2(C(=O)NCc3cn([C@@H]4OC[C@@H](O)[C@H](O)[C@H]4O)nn3)CC[C@]3(C)C(=CC[C@@H]4[C@@]5(C)CC[C@H](O)C(C)(C)[C@@H]5CC[C@]43C)[C@@H]2C1
inhibition at 100 µM [3]: 75% | Activity [2]: Toxic

CC(=O)OC[C@H]1O[C@@H](n2cc(CNC(=O)[C@]34CCC(C)(C)C[C@H]3C3=CC[C@@H]5[C@@]6(C)CC[C@H](O)C(C)(C)[C@@H]6CC[C@@]5(C)[C@]3(C)CC4)nn2)[C@H](OC(C)=O)[C@@H](OC(C)=O)[C@@H]1O[C@H]1O[C@H](COC(C)=O)[C@@H](OC(C)=O)[C@H](OC(C)=O)[C@H]1OC(C)=O
Activity [2]: Non-Toxic

CC(=O)OC[C@H]1O[C@@H](n2cc(CNC(=O)[C@]34CCC(C)(C)C[C@H]3C3=CC[C@@H]5[C@@]6(C)CC[C@H](O)C(C)(C)[C@@H]6CC[C@@]5(C)[C@]3(C)CC4)nn2)[C@H](OC(C)=O)[C@@H](OC(C)=O)[C@@H]1O[C@H]1O[C@H](COC(C)=O)[C@@H](O[C@H]2O[C@H](COC(C)=O)[C@@H](OC(C)=O)[C@H](OC(C)=O)[C@H]2OC(C)=O)[C@H](OC(C)=O)[C@H]1OC(C)=O
Activity [1]: inactive | Activity [2]: Non-Toxic

CC(=O)OC[C@H]1O[C@@H](n2cc(CNC(=O)[C@]34CCC(C)(C)C[C@H]3C3=CC[C@@H]5[C@@]6(C)CC[C@H](O)C(C)(C)[C@@H]6CC[C@@]5(C)[C@]3(C)CC4)nn2)[C@H](OC(C)=O)[C@@H](OC(C)=O)[C@@H]1O[C@@H]1O[C@H](COC(C)=O)[C@@H](OC(C)=O)[C@H](OC(C)=O)[C@H]1OC(C)=O
Activity [2]: Non-Toxic
